Test results as given in ChEMBL document CHEMBL3352437, “Novel 3,5-bis(arylidene)-4-oxo-1-piperidinyl dimers: structure-activity relationships and potent antileukemic and antilymphoma cytotoxicity” (Eur J Med Chem, 2014).

Assays:
[1] = system: CCRF-CEM; assay: Antiproliferative activity against human CEM cells after 72 hrs by coulter counting analysis; type: functional, cell-based
Procedure, shortened: (§1)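 Cells exposed to a range of concentrations in RPMI 1640 at 37°C for 72 h. Surviving cells counted by Coulter counter. IC50 taken from concentration-response curves, mean ± SD of at least three independent experiments.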

[2] = system: HCC 2998; assay: Cytotoxicity against human HCC2998 cells assessed as inhibition of tumor growth after 24 hrs; type: functional, cell-based; settings: HCC 2998, 24 h
[3] = Cytotoxicity against human SupT1 cells assessed as dead cells at 1 uM after 24 hrs; type: functional, SUP-T1
Procedure, shortened: (§2)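 Dienones added as DMSO solutions to cells in RPMI medium and incubated 24 h at 37°C. Cytotoxicity was scored as cell-membrane disruption by propidium iodide staining and expressed as percentage of dead cells, averaged over three independent experiments.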

[4] = system: SR; assay: Antileukemic activity against human SR cells assessed as inhibition of tumor growth after 24 hrs; type: functional, cell-based
[5] = Cytotoxicity against human 22Rvl cells assessed as dead cells at 1 uM after 24 hrs; type: functional; procedure, shortened: as §2
[6] = system: COLO 205; assay: Cytotoxicity against human COLO205 cells assessed as inhibition of tumor growth after 24 hrs; type: functional, cell-based; settings: COLO 205, 24 h
[7] = Cytotoxicity against human MOLT3 cells assessed as dead cells at 1 uM after 24 hrs; type: functional, MOLT-3; procedure, shortened: as §2
[8] = Cytotoxicity against human HuT-102 cells assessed as dead cells at 1 uM after 24 hrs; type: functional; procedure, shortened: as §2
[9] = Cytotoxicity against human NCI60 cells assessed as inhibition of tumor growth after 24 hrs; type: functional, cell-based; settings: NCI60, 24 h
[10] = system: Jurkat; assay: Cytotoxicity against human Jurkat cells assessed as dead cells at 1 uM after 24 hrs; type: functional; procedure, shortened: as §2
[11] = system: Raji; assay: Cytotoxicity against human Raji cells assessed as dead cells at 1 uM after 24 hrs; type: functional; procedure, shortened: as §2
[12] = system: KM12; assay: Cytotoxicity against human KM12 cells assessed as inhibition of tumor growth after 24 hrs; type: functional, cell-based; settings: KM12, 24 h
[13] = Cytotoxicity against human HCT15 cells assessed as inhibition of tumor growth after 24 hrs; type: functional, cell-based; settings: HCT-15, 24 h
[14] = system: HS27; assay: Cytotoxicity against human HS27 cells assessed as dead cells at 1 uM after 24 hrs; type: cell-based; settings: hs27, 24 h
Procedure, shortened: (§3)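 Compounds added from DMSO solutions to cells in medium (RPMI; DMEM for Hs-27 fibroblasts) and incubated 24 h at 37°C. Membrane disruption scored by propidium iodide uptake. Result is percentage of dead cells, average of three independent experiments.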

[15] = system: LAPC4; assay: Cytotoxicity against human LAPC4 cells assessed as dead cells at 1 uM after 24 hrs; type: functional; procedure, shortened: as §2
[16] = Cytotoxicity against human NALM6 cells assessed as dead cells at 1 uM after 24 hrs; type: functional, NALM-6; procedure, shortened: as §2
[17] = system: HCC70; assay: Cytotoxicity against human HCC70 cells assessed as dead cells at 1 uM after 24 hrs; type: functional; procedure, shortened: as §2
[18] = system: BJAB; assay: Cytotoxicity against human BJAB cells assessed as dead cells at 1 uM after 24 hrs; type: functional; procedure, shortened: as §2
[19] = system: Ramos; assay: Cytotoxicity against human Ramos cells assessed as dead cells at 1 uM after 24 hrs; type: functional; procedure, shortened: as §2
[20] = system: CCRF-CEM; assay: Cytotoxicity against human CEM cells assessed as dead cells at 1 uM after 24 hrs; type: functional; procedure, shortened: as §2
[21] = system: K562; assay: Antileukemic activity against human K562 cells assessed as inhibition of tumor growth after 24 hrs; type: functional, cell-based; settings: K562, 24 h
[22] = Antiproliferative activity against human Molt4/C8 cells after 72 hrs by coulter counting analysis; type: functional, cell-based; settings: MOLT-4, 72 h; procedure, shortened: as §1
[23] = system: SW-620; assay: Cytotoxicity against human SW620 cells assessed as inhibition of tumor growth after 24 hrs; type: functional, cell-based; settings: SW-620, 24 h
[24] = system: L1210; assay: Antiproliferative activity against mouse L1210 cells after 72 hrs by coulter counting analysis; type: functional, cell-based; settings: L1210, 72 h
[25] = system: HL-60(TB); assay: Antileukemic activity against human HL-60(TB) cells assessed as inhibition of tumor growth after 24 hrs; type: functional, cell-based; settings: HL-60, 24 h
[26] = system: DU-145; assay: Cytotoxicity against human DU145 cells assessed as dead cells at 1 uM after 24 hrs; type: functional; procedure, shortened: as §2
[27] = system: EL4; assay: Cytotoxicity against mouse EL4 cells assessed as dead cells at 1 uM after 24 hrs; type: functional; procedure, shortened: as §2
[28] = system: YT; assay: Cytotoxicity against human YT cells assessed as dead cells at 1 uM after 24 hrs; type: functional; procedure, shortened: as §2
[29] = Cytotoxicity against human MDA231 cells assessed as dead cells at 1 uM after 24 hrs; type: functional, MDA-MB-231; procedure, shortened: as §2
[30] = Cytotoxicity against human MCF10A cells assessed as dead cells at 1 uM after 24 hrs; type: cell-based; settings: mcf-10a; procedure, shortened: as §3
[31] = system: HeLa; assay: Antiproliferative activity against human HeLa cells after 72 hrs by coulter counting analysis; type: functional, cell-based; procedure, shortened: as §1
[32] = system: MCF7; assay: Cytotoxicity against human MCF7 cells assessed as dead cells at 1 uM after 24 hrs; type: functional; procedure, shortened: as §2
[33] = Antileukemic activity against human RPMI8226 cells assessed as inhibition of tumor growth after 24 hrs; type: functional, cell-based; settings: rpmi-8226

## O=C1/C(=C\c2ccc(Cl)cc2)CN(C(=O)CC(=O)N2C/C(=C\c3ccc(Cl)cc3)C(=O)/C(=C/c3ccc(Cl)cc3)C2)C/C1=C\c1ccc(Cl)cc1
[1]
  IC50: 1060 nM
[2]
  IC50: 130 nM
[3]
  Activity: 21.1%
[4]
  IC50: 10 nM
[5]
  Activity: 1.7%
[6]
  IC50: 80 nM
[7]
  Activity: 20.6%
[8]
  Activity: 20.4%
[9]
  IC50: 90 nM
[10]
  Activity: 85.3%
[11]
  Activity: 32.7%
[12]
  IC50: 160 nM
[13]
  IC50: 60 nM
[14]
  Activity: 5.7%
[15]
  Activity: 1%
[16]
  Activity: 68.6%
[17]
  Activity: 7.8%
[18]
  Activity: 49.9%
[19]
  Activity: 86.3%
[20]
  Activity: 83%
[21]
  IC50: 30 nM
[22]
  IC50: 1050 nM
[23]
  IC50: 30 nM
[24]
  IC50: 847 nM
[25]
  IC50: 110 nM
[26]
  Activity: 40.3%
[27]
  Activity: 55.4%
[28]
  Activity: 16.8%
[29]
  Activity: 32.7%
[30]
  Activity: 3.1%
[31]
  IC50: 822 nM
[32]
  Activity: 19.5%
[33]
  IC50: 20 nM

## Cc1ccc(/C=C2/CN(C(=O)CC(=O)N3C/C(=C\c4ccc(C)cc4)C(=O)/C(=C/c4ccc(C)cc4)C3)C/C(=C\c3ccc(C)cc3)C2=O)cc1
[1]
  IC50: 3440 nM
[2]
  IC50: 300 nM
[3]
  Activity: 23.6%
[4]
  IC50: 50 nM
[5]
  Activity: 6.3%
[6]
  IC50: 170 nM
[7]
  Activity: 21.3%
[8]
  Activity: 50.9%
[9]
  IC50: 190 nM
[10]
  Activity: 85.5%
[11]
  Activity: 46.5%
[12]
  IC50: 170 nM
[13]
  IC50: 80 nM
[14]
  Activity: 26.5%
[15]
  Activity: 7%
[16]
  Activity: 67.6%
[17]
  Activity: 10.1%
[18]
  Activity: 60.2%
[19]
  Activity: 83%
[20]
  Activity: 85.7%
[21]
  IC50: 100 nM
[22]
  IC50: 1890 nM
[23]
  IC50: 150 nM
[24]
  IC50: 5380 nM
[25]
  IC50: 230 nM
[26]
  Activity: 21.9%
[27]
  Activity: 66.9%
[28]
  Activity: 29.1%
[29]
  Activity: 8.6%
[30]
  Activity: 15.4%
[31]
  IC50: 2880 nM
[32]
  Activity: 19.1%
[33]
  IC50: 30 nM

## O=C1/C(=C/c2ccc(Cl)cc2)CN(C(=O)C(=O)N2C/C(=C\c3ccc(Cl)cc3)C(=O)/C(=C/c3ccc(Cl)cc3)C2)C/C1=C\c1ccc(Cl)cc1
[1]
  IC50: 793 nM
[2]
  IC50: 310 nM
[3]
  Activity: 18.1%
[4]
  IC50: 20 nM
[5]
  Activity: 13.6%
[6]
  IC50: 160 nM
[7]
  Activity: 0.4%
[8]
  Activity: 31.4%
[9]
  IC50: 220 nM
[10]
  Activity: 78.5%
[11]
  Activity: 35.7%
[12]
  IC50: 210 nM
[13]
  IC50: 140 nM
[14]
  Activity: 0%
[15]
  Activity: 27%
[16]
  Activity: 59%
[17]
  Activity: 8.4%
[18]
  Activity: 43.1%
[19]
  Activity: 82.9%
[20]
  Activity: 59.9%
[21]
  IC50: 130 nM
[22]
  IC50: 294 nM
[23]
  IC50: 180 nM
[24]
  IC50: 547 nM
[25]
  IC50: 190 nM
[26]
  Activity: 33.1%
[27]
  Activity: 52.5%
[28]
  Activity: 21.5%
[29]
  Activity: 10%
[30]
  Activity: 2.2%
[31]
  IC50: 649 nM
[32]
  Activity: 17.8%
[33]
  IC50: 50 nM
